Reference: ChEMBL document CHEMBL4706495, “A novel class of small molecule inhibitors with radioprotective properties” (Eur J Med Chem, 2020)
Calls of active or inactive are those of the source. The calls are words filed in the database; no cut-off is given here.

Legend:
HT-29 [1] = assay: Cytotoxicity against human HT-29 cells assessed as cell viability at 100 uM measured after 48 hrs by WST-1 assay relative to control; type: functional; settings: read-out: Activity
In short: (§1)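 Ten-line human panel (9 cancer, 1 non-cancerous). Cells were seeded at a pre-established optimal density (500–30 × 10³ per well) and settled overnight. Compounds came from 10 mM DMSO stocks and were tested at two concentrations. WST-1 readout followed the manufacturer's protocol at the end of cultivation. Viability is expressed as % of untreated control cells, mean of three independent experiments.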

HT-29 [2] = assay: Cytotoxicity against human HT-29 cells assessed as cell viability at 10 uM measured after 48 hrs by WST-1 assay relative to control; type: functional; settings: read-out: Activity; in short: as §1
HeLa [3] = assay: Cytotoxicity against human HeLa cells assessed as cell viability at 10 uM measured after 48 hrs by WST-1 assay relative to control; type: functional; settings: read-out: Activity; in short: as §1
[4] = Toxicity in C57Bl/6 mouse assessed as change in body weight at 100 mg/kg, ip measured after 30 days (reference value: 103 +/- 12 %); type: organism-based; settings: in vivo, 720 h, time 30 day
Mus musculus [5] = assay: Radioprotective activity in C57Bl/6 mouse assessed as average body weight at 100 mg/kg, ip administered 5 min prior to gamma-irradation at 8.5 Gy and measured after 30 days; type: functional
Mus musculus [6] = assay: Radioprotective activity in C57Bl/6 mouse assessed as increase in absolute B-lymphocytes at 100 mg/kg, ip pretreated with compound for 5 min followed by gamma irradiation at 8.5 Gy and measured after 12 to 30 days by flow cytometry; type: functional, organism-based
In short: (§2)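 C57Bl/6 mice receive 100 mg/kg i.p. 5 min before a single 8.5 Gy ⁶⁰Co γ dose. At 7, 12 and 30 days post-irradiation, 100 µl peripheral blood is stained with anti-CD3ε, CD19 and NK1.1 antibodies for 30 min at 4 °C in the dark. Samples are washed twice and analysed by flow cytometry for T, B and NK cells. Mean ± SEM.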

A549 [7] = assay: Cytotoxicity against human A549 cells assessed as cell viability at 100 uM measured after 48 hrs by WST-1 assay relative to control; type: functional; settings: read-out: Activity; in short: as §1
A549 [8] = assay: Cytotoxicity against human A549 cells assessed as maximum tolerated concentration incubated for 24 hrs by MTT assay; type: functional
In short: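 A-549 cells in DMEM with 10% FBS and 1% penicillin-streptomycin, left to attach overnight. Compounds made up in PBS, serially diluted in DMEM, incubated 24 h, then viability read by MTT reduction against untreated controls on each plate. MTC taken as the highest concentration showing no significant difference from non-treated control (t-test).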

Mus musculus [9] = assay: Radioprotective activity in C57Bl/6 mouse assessed as increase in absolute T-lymphocytes at 100 mg/kg, ip pretreated with compound for 5 min followed by gamma irradiation at 8.5 Gy and measured after 12 to 30 days by flow cytometry; type: functional, organism-based; in short: as §2
MCF7 [10] = assay: Cytotoxicity against human MCF7 cells assessed as cell viability at 10 uM measured after 48 hrs by WST-1 assay relative to control; type: functional; settings: read-out: Activity; in short: as §1
A549 [11] = assay: Cytotoxicity against human A549 cells assessed as cell viability at 10 uM measured after 48 hrs by WST-1 assay relative to control; type: functional; settings: read-out: Activity; in short: as §1
Jurkat [12] = assay: Cytotoxicity against human Jurkat cells assessed as cell viability at 100 uM measured after 48 hrs by WST-1 assay relative to control; type: functional; settings: read-out: Activity; in short: as §1
SAOS-2 [13] = assay: Cytotoxicity against human SAOS-2 cells assessed as cell viability at 100 uM measured after 48 hrs by WST-1 assay relative to control; type: functional; settings: read-out: Activity; in short: as §1
Mus musculus [14] = assay: Radioprotective activity in C57Bl/6 mouse assessed as body weight gain at 100 mg/kg, ip administered 5 min prior to gamma-irradation at 8.5 Gy measured after 30 days relative to control; type: functional
[15] = Toxicity in C57Bl/6 mouse assessed as average body weight at 100 mg/kg, ip and measured immediately (reference value: 26.3 +/- 2.4 g); type: organism-based; settings: in vivo
Mus musculus [16] = assay: Radioprotective activity in C57Bl/6 mouse assessed as median survival time at 100 mg/kg, ip administered 5 min prior to gamma-irradation at 8.5 Gy and measured after 30 days (reference value: 12 days); type: functional
Jurkat [17] = assay: Cytotoxicity against human Jurkat cells assessed as cell viability at 10 uM measured after 48 hrs by WST-1 assay relative to control; type: functional; settings: read-out: Activity; in short: as §1
A2780 [18] = assay: Cytotoxicity against human A2780 cells assessed as cell viability at 100 uM measured after 48 hrs by WST-1 assay relative to control; type: functional; settings: read-out: Activity; in short: as §1
MCF7 [19] = assay: Cytotoxicity against human MCF7 cells assessed as cell viability at 100 uM measured after 48 hrs by WST-1 assay relative to control; type: functional; settings: read-out: Activity; in short: as §1
PANC-1 [20] = assay: Cytotoxicity against human PANC-1 cells assessed as cell viability at 10 uM measured after 48 hrs by WST-1 assay relative to control; type: functional; settings: read-out: Activity; in short: as §1
A2780 [21] = assay: Cytotoxicity against human A2780 cells assessed as cell viability at 10 uM measured after 48 hrs by WST-1 assay relative to control; type: functional; settings: read-out: Activity; in short: as §1
A549 [22] = assay: Cytotoxicity against human A549 cells assessed as reduction in cell viability incubated for 24 hrs by MTT assay; type: functional, cell-based; settings: A549, 24 h
In short: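 A-549 cells in DMEM with 10% FBS and 1% penicillin-streptomycin were attached overnight. Compounds were prepared in PBS and serially diluted in DMEM, then incubated 24 h. Viability was read by colorimetric MTT reduction against an untreated control on each plate (100%). IC50 came from four-parameter nonlinear regression of the log concentration-response curve, mean ± SEM. MTC is the highest concentration not differing from control (t-test).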

MOLT-4 [23] = assay: Cytotoxicity against human MOLT-4 cells assessed as cell viability at 10 uM measured after 48 hrs by WST-1 assay relative to control; type: functional; settings: read-out: Activity; in short: as §1
Mus musculus [24] = assay: Radioprotective activity in C57Bl/6 mouse assessed as increase in absolute NK population at 100 mg/kg, ip pretreated with compound for 5 min followed by gamma irradiation at 8.5 Gy and measured after 12 to 30 days by flow cytometry; type: functional, organism-based; in short: as §2
[25] = Toxicity in C57Bl/6 mouse assessed as average body weight at 100 mg/kg, ip measured after 30 days (reference value: 27 +/ 3.2 g); type: organism-based; settings: in vivo, 720 h, time 30 day
MOLT-4 [26] = assay: Radioprotective activity against gamma irradiation-induced apoptosis in human MOLT-4 cells assessed as viable cells at 100 uM pretreated with compound for 1 hr followed by gamma irradiation and measured after 24 hrs by annexinV/propidium iodide staining based flow cytometry (reference value: 40 %); type: functional; settings: MOLT-4, light or radiation study, time 25 hrs, read-out: Activity
SAOS-2 [27] = assay: Cytotoxicity against human SAOS-2 cells assessed as cell viability at 10 uM measured after 48 hrs by WST-1 assay relative to control; type: functional; settings: read-out: Activity; in short: as §1
[28] = Cytotoxicity against human MRC5 cells assessed as cell viability at 100 uM measured after 48 hrs by WST-1 assay relative to control; type: cell-based; settings: read-out: Activity; in short: as §1
[29] = Toxicity in C57Bl/6 mouse assessed as adverse effects at 100 mg/kg, ip measured after 30 days; type: organism-based; settings: in vivo, 720 h, time 30 day
In short: (§3)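 Safety in C57Bl/6 mice (27 ± 3 g) given a single 100 mg/kg i.p. injection without irradiation. Deaths, adverse effects and body weight followed over 30 days against an untreated control group. Weight reported as change from day 0.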

Mus musculus [30] = assay: Radioprotective activity in C57Bl/6 mouse assessed as average body weight at 100 mg/kg, ip administered 5 min prior to gamma-irradation at 8.5 Gy and measured immediately (reference value: 25.4 +/- 2.6 g); type: functional
MOLT-4 [31] = assay: Cytotoxicity against human MOLT-4 cells assessed as cell viability at 100 uM measured after 48 hrs by WST-1 assay relative to control; type: functional; settings: read-out: Activity; in short: as §1
[32] = Cytotoxicity against human MRC5 cells assessed as cell viability at 10 uM measured after 48 hrs by WST-1 assay relative to control; type: cell-based; settings: read-out: Activity; in short: as §1
HeLa [33] = assay: Cytotoxicity against human HeLa cells assessed as cell viability at 100 uM measured after 48 hrs by WST-1 assay relative to control; type: functional; settings: read-out: Activity; in short: as §1
PANC-1 [34] = assay: Cytotoxicity against human PANC-1 cells assessed as cell viability at 100 uM measured after 48 hrs by WST-1 assay relative to control; type: functional; settings: read-out: Activity; in short: as §1
[35] = Toxicity in C57Bl/6 mouse assessed as mouth death at 100 mg/kg, ip measured after 30 days; type: organism-based; settings: in vivo, 720 h, time 30 day; in short: as §3
Mus musculus [36] = assay: Radioprotective activity in C57Bl/6 mouse assessed as increase in absolute B-lymphocytes at 100 mg/kg, ip pretreated with compound for 5 min followed by gamma irradiation at 8.5 Gy and measured after 30 days by flow cytometry; type: functional, organism-based; in short: as §2
Mus musculus [37] = assay: Radioprotective activity in C57Bl/6 mouse assessed as increase in absolute T-lymphocytes at 100 mg/kg, ip pretreated with compound for 5 min followed by gamma irradiation at 8.5 Gy and measured after 30 days by flow cytometry; type: functional, organism-based; in short: as §2
Mus musculus [38] = assay: Radioprotective activity in C57Bl/6 mouse assessed as increase in absolute NK population at 100 mg/kg, ip pretreated with compound for 5 min followed by gamma irradiation at 8.5 Gy and measured after 30 days by flow cytometry; type: functional, organism-based; in short: as §2

Structure (SMILES): COc1cc([N+](=O)[O-])ccc1OCC(O)CN1CCN(CCO)CC1 (stereo not given)
- viability at 100 µM (HT-29 [1]): 111%
- viability at 10 µM (HT-29 [2]): 99%
- viability at 10 µM (HeLa [3]): 101%
- Activity [4]: 103%
- Activity (Mus musculus [5]): 26.5 g
- Activity (Mus musculus [6]): Active
- viability at 100 µM (A549 [7]): 105%
- MTD (A549 [8]): 0.78 mM
- Activity (Mus musculus [9]): Active
- viability at 10 µM (MCF7 [10]): 103%
- viability at 10 µM (A549 [11]): 93%
- viability at 100 µM (Jurkat [12]): 92%
- viability at 100 µM (SAOS-2 [13]): 94%
- Activity (Mus musculus [14]): 101%
- Activity [15]: 27.8 g
- MST (Mus musculus [16]): 11 days
- viability at 10 µM (Jurkat [17]): 101%
- viability at 100 µM (A2780 [18]): 95%
- viability at 100 µM (MCF7 [19]): 98%
- viability at 10 µM (PANC-1 [20]): 92%
- viability at 10 µM (A2780 [21]): 99%
- IC50 (A549 [22]): 4.45 mM
- viability at 10 µM (MOLT-4 [23]): 92%
- Activity (Mus musculus [24]): Active
- Activity [25]: 28.5 g
- viability at 100 µM (MOLT-4 [26]): 59%
- viability at 10 µM (SAOS-2 [27]): 103%
- viability at 48 h, 100 µM [28]: 97%
- Activity [29]: Non-Toxic
- Activity (Mus musculus [30]): 26.1 g
- viability at 100 µM (MOLT-4 [31]): 99%
- viability at 48 h, 10 µM [32]: 97%
- viability at 100 µM (HeLa [33]): 108%
- viability at 100 µM (PANC-1 [34]): 105%
- Activity [35]: Non-Toxic

Structure (SMILES): COc1ccccc1OCC(O)CN1CCN(CCO)CC1 (stereo not given)
- viability at 100 µM (HT-29 [1]): 143%
- viability at 10 µM (HT-29 [2]): 93%
- viability at 10 µM (HeLa [3]): 93%
- Activity [4]: 102%
- Activity (Mus musculus [5]): 27.6 g
- viability at 100 µM (A549 [7]): 109%
- MTD (A549 [8]): 1.56 mM
- Activity (Mus musculus [36]): Active
- viability at 10 µM (MCF7 [10]): 99%
- viability at 10 µM (A549 [11]): 91%
- viability at 100 µM (Jurkat [12]): 86%
- viability at 100 µM (SAOS-2 [13]): 82%
- Activity (Mus musculus [14]): 102%
- Activity (Mus musculus [37]): Active
- Activity [15]: 27.9 g
- MST (Mus musculus [16]): 13 days
- viability at 10 µM (Jurkat [17]): 106%
- viability at 100 µM (A2780 [18]): 78%
- viability at 100 µM (MCF7 [19]): 95%
- viability at 10 µM (PANC-1 [20]): 100%
- viability at 10 µM (A2780 [21]): 100%
- IC50 (A549 [22]): 9.27 mM
- Activity (Mus musculus [38]): Active
- viability at 10 µM (MOLT-4 [23]): 100%
- Activity [25]: 28.5 g
- viability at 100 µM (MOLT-4 [26]): 59%
- viability at 10 µM (SAOS-2 [27]): 106%
- viability at 48 h, 100 µM [28]: 109%
- Activity [29]: Non-Toxic
- Activity (Mus musculus [30]): 26.8 g
- viability at 100 µM (MOLT-4 [31]): 76%
- viability at 48 h, 10 µM [32]: 90%
- viability at 100 µM (HeLa [33]): 99%
- viability at 100 µM (PANC-1 [34]): 115%
- Activity [35]: Non-Toxic
